In ChEMBL document CHEMBL5625173, “Antimycobacterial pyridine carboxamides: From design to in vivo activity” (Eur J Med Chem, 2023):
≈ marks a conversion by molar mass, not a printed value.

How the values were obtained:
[1] = Cytotoxicity against human HepG2 cells assessed as inhibition of cell viability; assay type: toxicity, cell-based
[2] = system: Mycobacterium tuberculosis; assay: Antimycobacterial activity against Mycobacterium tuberculosis H37Rv by alamar blue staining based microplate analysis; assay type: functional
Procedure, shortened: (§1)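 Microplate Alamar Blue assay. MIC values read at pH 6.6 (neutral). One acidic-pH test at pH 5.6 is footnoted separately.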

[3] = system: Mycolicibacterium smegmatis; assay: Antimycobacterial activity against Mycobacterium smegmatis by alamar blue staining based microplate analysis; assay type: functional
Procedure, shortened: (§2)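 Microplate Alamar Blue assay, one of six mycobacterial strains tested (Mtb H37Rv, Mtb H37Ra, M. kansasii, M. avium, M. smegmatis, M. aurum); value reported as MIC.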

Mycolicibacterium aurum = assay: Antimycobacterial activity against Mycobacterium aurum by alamar blue staining based microplate analysis; assay type: functional; procedure, shortened: as §2
Mycobacterium kansasii = assay: Antimycobacterial activity against Mycobacterium kansasii by alamar blue staining based microplate analysis; assay type: functional; procedure, shortened: as §2
[4] = system: Mycobacterium tuberculosis; assay: Antimycobacterial activity against Mycobacterium tuberculosis H37Ra by alamar blue staining based microplate analysis; assay type: functional; procedure, shortened: as §1
Mycobacterium avium = assay: Antimycobacterial activity against Mycobacterium avium by alamar blue staining based microplate analysis; assay type: functional; procedure, shortened: as §1
[5] = Selectivity index, ratio of IC50 for cytotoxicity against human HepG2 cells to MIC for antimycobacterial activity against Mycobacterium tuberculosis H37Rv; assay type: toxicity, cell-based; conditions: read-out: Selectivity Index

O=C(O)c1ccc(NC(=O)c2cccc(Cl)n2)cc1
IC50 [1]: > 0.25 mM
MIC [2]: > 100 µg/mL
MIC [3]: ≥ 500 µg/mL
MIC (Mycolicibacterium aurum): 250 µg/mL (≈ 904 µM)
MIC (Mycobacterium kansasii): > 100 µg/mL
MIC [4]: 62.5 µg/mL (≈ 226 µM)
MIC (Mycobacterium avium): > 100 µg/mL

Cc1cc(C(=O)Nc2cncc(Cl)n2)ccn1
IC50 [1]: > 1 mM
MIC [2]: > 100 µg/mL
MIC [3]: ≥ 500 µg/mL
MIC (Mycolicibacterium aurum): 250 µg/mL (≈ 1010 µM)
MIC (Mycobacterium kansasii): > 100 µg/mL
MIC [4]: ≥ 500 µg/mL
MIC (Mycobacterium avium): > 100 µg/mL

O=C(Nc1cnccn1)c1ccc2ccccc2n1
IC50 [1]: > 0.1 mM
MIC [2]: > 100 µg/mL
MIC [3]: ≥ 125 µg/mL
MIC (Mycolicibacterium aurum): ≥ 125 µg/mL
MIC (Mycobacterium kansasii): > 100 µg/mL
MIC [4]: ≥ 125 µg/mL
MIC (Mycobacterium avium): > 100 µg/mL

COc1ccnc(C(=O)Nc2ccc(C(=O)O)c(O)c2)c1
IC50 [1]: > 1 mM
selectivity ratio [5]: 185
MIC [2]: 1.56 µg/mL (≈ 5.41 µM)
MIC [3]: 125 µg/mL (≈ 434 µM)
MIC (Mycolicibacterium aurum): 62.5 µg/mL (≈ 217 µM)
MIC (Mycobacterium kansasii): > 100 µg/mL
MIC [4]: 31.2 µg/mL (≈ 108 µM)
MIC (Mycobacterium avium): > 100 µg/mL

O=C(Nc1cnccn1)c1ccccn1
IC50 [1]: > 1 mM
MIC [2]: > 100 µg/mL
MIC [3]: ≥ 500 µg/mL
MIC (Mycolicibacterium aurum): ≥ 500 µg/mL
MIC (Mycobacterium kansasii): > 100 µg/mL
MIC [4]: 250 µg/mL (≈ 1250 µM)
MIC (Mycobacterium avium): > 100 µg/mL

O=C(Nc1ccc(C(=O)O)c(O)c1)c1cccc(Cl)n1
IC50 [1]: > 1 mM
selectivity ratio [5]: 93.5
MIC [2]: 3.13 µg/mL (≈ 10.7 µM)
MIC [3]: 125 µg/mL (≈ 427 µM)
MIC (Mycolicibacterium aurum): 125 µg/mL (≈ 427 µM)
MIC (Mycobacterium kansasii): > 100 µg/mL
MIC [4]: 125 µg/mL (≈ 427 µM)
MIC (Mycobacterium avium): 100 µg/mL (≈ 342 µM)

Cc1cc(C(=O)Nc2ccc(C(=O)O)c(O)c2)ccn1
IC50 [1]: > 1 mM
selectivity ratio [5]: 21.8
MIC [2]: 12.5 µg/mL (≈ 45.9 µM)
MIC [3]: ≥ 125 µg/mL
MIC (Mycolicibacterium aurum): ≥ 125 µg/mL
MIC (Mycobacterium kansasii): > 100 µg/mL
MIC [4]: ≥ 125 µg/mL
MIC (Mycobacterium avium): > 100 µg/mL

O=C(Nc1cncc(Cl)n1)c1ccc2ccccc2n1
IC50 [1]: > 0.025 mM
MIC [2]: > 25 µg/mL
MIC [3]: ≥ 125 µg/mL
MIC (Mycolicibacterium aurum): ≥ 125 µg/mL
MIC (Mycobacterium kansasii): > 25 µg/mL
MIC [4]: ≥ 125 µg/mL
MIC (Mycobacterium avium): > 25 µg/mL

Cc1cc(C(=O)Nc2ccc(C(=O)O)c(O)c2)cc(O)n1
IC50 [1]: > 1 mM
selectivity ratio [5]: 46.1
MIC [2]: 6.25 µg/mL (≈ 21.7 µM)
MIC [3]: ≥ 500 µg/mL
MIC (Mycolicibacterium aurum): ≥ 500 µg/mL
MIC (Mycobacterium kansasii): > 100 µg/mL
MIC [4]: ≥ 500 µg/mL
MIC (Mycobacterium avium): > 100 µg/mL

O=C(O)c1ccc(NC(=O)c2ccc3ccccc3n2)cc1
IC50 [1]: > 0.05 mM
selectivity ratio [5]: > 0.6
MIC [2]: 25 µg/mL (≈ 85.5 µM)
MIC [3]: ≥ 500 µg/mL
MIC (Mycolicibacterium aurum): 62.5 µg/mL (≈ 214 µM)
MIC (Mycobacterium kansasii): 25 µg/mL (≈ 85.5 µM)
MIC [4]: 31.2 µg/mL (≈ 107 µM)
MIC (Mycobacterium avium): 25 µg/mL (≈ 85.5 µM)

O=C(Nc1cnccn1)c1ccc(C(F)(F)F)cn1
IC50 [1]: > 0.146 mM
MIC [2]: 50 µg/mL (≈ 186 µM)
MIC [3]: ≥ 500 µg/mL
MIC (Mycolicibacterium aurum): ≥ 500 µg/mL
MIC (Mycobacterium kansasii): 6.25 µg/mL (≈ 23.3 µM)
MIC [4]: ≥ 500 µg/mL
MIC (Mycobacterium avium): > 100 µg/mL

O=C(Nc1ccc(C(=O)O)c(O)c1)c1ccccn1
IC50 [1]: > 1 mM
selectivity ratio [5]: 166
MIC [2]: 1.56 µg/mL (≈ 6.04 µM)
MIC [3]: 15.6 µg/mL (≈ 60.5 µM)
MIC (Mycolicibacterium aurum): 62.5 µg/mL (≈ 242 µM)
MIC (Mycobacterium kansasii): 50 µg/mL (≈ 194 µM)
MIC [4]: 250 µg/mL (≈ 968 µM)
MIC (Mycobacterium avium): > 100 µg/mL

O=C(O)c1ccc(NC(=O)c2ccc(Cl)nc2)cc1
IC50 [1]: > 0.25 mM
MIC [2]: > 100 µg/mL
MIC [3]: ≥ 500 µg/mL
MIC (Mycolicibacterium aurum): 250 µg/mL (≈ 904 µM)
MIC (Mycobacterium kansasii): > 100 µg/mL
MIC [4]: 62.5 µg/mL (≈ 226 µM)
MIC (Mycobacterium avium): > 100 µg/mL

Nc1cncc(Cl)n1
IC50 [1]: > 1 mM
MIC [2]: > 100 µg/mL
MIC [3]: ≥ 500 µg/mL
MIC (Mycolicibacterium aurum): ≥ 500 µg/mL
MIC (Mycobacterium kansasii): > 100 µg/mL
MIC [4]: ≥ 500 µg/mL
MIC (Mycobacterium avium): > 100 µg/mL

Nc1ccc(C(=O)O)cc1 [AMINOBENZOIC ACID]
IC50 [1]: > 1 mM
MIC [2]: > 100 µg/mL
MIC [3]: ≥ 500 µg/mL
MIC (Mycolicibacterium aurum): 250 µg/mL (≈ 1820 µM)
MIC (Mycobacterium kansasii): > 100 µg/mL
MIC [4]: 250 µg/mL (≈ 1820 µM)
MIC (Mycobacterium avium): > 100 µg/mL

Nc1cnccn1
IC50 [1]: > 1 mM
MIC [2]: > 100 µg/mL
MIC [3]: ≥ 500 µg/mL
MIC (Mycolicibacterium aurum): ≥ 500 µg/mL
MIC (Mycobacterium kansasii): > 100 µg/mL
MIC [4]: ≥ 500 µg/mL
MIC (Mycobacterium avium): > 100 µg/mL

O=C(O)c1ccc(NC(=O)c2ccccn2)cc1
IC50 [1]: > 0.25 mM
MIC [2]: > 100 µg/mL
MIC [3]: ≥ 500 µg/mL
MIC (Mycolicibacterium aurum): 250 µg/mL (≈ 1030 µM)
MIC (Mycobacterium kansasii): > 100 µg/mL
MIC [4]: 125 µg/mL (≈ 516 µM)
MIC (Mycobacterium avium): > 100 µg/mL

O=C(Nc1cnccn1)c1ccncc1
IC50 [1]: > 1 mM
MIC [2]: > 100 µg/mL
MIC [3]: ≥ 500 µg/mL
MIC (Mycolicibacterium aurum): ≥ 500 µg/mL
MIC (Mycobacterium kansasii): > 100 µg/mL
MIC [4]: ≥ 500 µg/mL
MIC (Mycobacterium avium): > 100 µg/mL

O=C(Nc1cnccn1)c1cccc(Cl)n1
IC50 [1]: > 0.25 mM
MIC [2]: > 100 µg/mL
MIC [3]: ≥ 500 µg/mL
MIC (Mycolicibacterium aurum): ≥ 500 µg/mL
MIC (Mycobacterium kansasii): 50 µg/mL (≈ 213 µM)
MIC [4]: ≥ 500 µg/mL
MIC (Mycobacterium avium): > 100 µg/mL

COc1ccnc(C(=O)Nc2cnccn2)c1
IC50 [1]: > 0.25 mM
MIC [2]: > 100 µg/mL
MIC [3]: ≥ 250 µg/mL
MIC (Mycolicibacterium aurum): ≥ 250 µg/mL
MIC (Mycobacterium kansasii): 50 µg/mL (≈ 217 µM)
MIC [4]: ≥ 250 µg/mL
MIC (Mycobacterium avium): > 100 µg/mL

Cc1cc(C(=O)Nc2ccc(C(=O)O)c(O)c2)cc(Cl)n1
IC50 [1]: > 1 mM
MIC [2]: 50 µg/mL (≈ 163 µM)
MIC [3]: ≥ 500 µg/mL
MIC (Mycolicibacterium aurum): ≥ 500 µg/mL
MIC (Mycobacterium kansasii): > 100 µg/mL
MIC [4]: 250 µg/mL (≈ 815 µM)
MIC (Mycobacterium avium): > 100 µg/mL

O=C(O)c1ccc(NC(=O)c2cccc(C(F)(F)F)n2)cc1
IC50 [1]: > 0.248 mM
MIC [2]: 50 µg/mL (≈ 161 µM)
MIC [3]: ≥ 500 µg/mL
MIC (Mycolicibacterium aurum): 62.5 µg/mL (≈ 201 µM)
MIC (Mycobacterium kansasii): 50 µg/mL (≈ 161 µM)
MIC [4]: 62.5 µg/mL (≈ 201 µM)
MIC (Mycobacterium avium): > 100 µg/mL

Cc1cc(C(=O)Nc2cnccn2)ccn1
IC50 [1]: > 1 mM
MIC [2]: > 100 µg/mL
MIC [3]: ≥ 250 µg/mL
MIC (Mycolicibacterium aurum): ≥ 250 µg/mL
MIC (Mycobacterium kansasii): > 100 µg/mL
MIC [4]: ≥ 250 µg/mL
MIC (Mycobacterium avium): > 100 µg/mL

O=C(Nc1cnccn1)c1ccc(Cl)nc1
IC50 [1]: > 1 mM
MIC [2]: > 100 µg/mL
MIC [3]: ≥ 250 µg/mL
MIC (Mycolicibacterium aurum): ≥ 250 µg/mL
MIC (Mycobacterium kansasii): > 100 µg/mL
MIC [4]: ≥ 250 µg/mL
MIC (Mycobacterium avium): > 100 µg/mL

NC(=O)c1cnccn1 [PYRAZINAMIDE]
IC50 [1]: > 1 mM
MIC [2]: > 100 µg/mL
MIC [3]: ≥ 500 µg/mL
MIC (Mycolicibacterium aurum): ≥ 500 µg/mL
MIC (Mycobacterium kansasii): > 100 µg/mL
MIC [4]: ≥ 500 µg/mL
MIC (Mycobacterium avium): > 100 µg/mL

CO[C@H]1/C=C/O[C@@]2(C)Oc3c(C)c(O)c4c(O)c(c(/C=N/N5CCN(C)CC5)c(O)c4c3C2=O)NC(=O)/C(C)=C\C=C\[C@H](C)[C@H](O)[C@@H](C)[C@@H](O)[C@@H](C)[C@H](OC(C)=O)[C@@H]1C [RIFAMPIN]
IC50 [1]: > 0.5 mM
MIC [3]: 12.5 µg/mL (≈ 15.2 µM)
MIC (Mycolicibacterium aurum): 0.198 µg/mL (≈ 0.241 µM)
MIC [4]: 0.003 µg/mL (≈ 0.00365 µM)

NNC(=O)c1ccncc1 [ISONIAZID]
IC50 [1]: > 1 mM
MIC [2]: 0.2 µg/mL (≈ 1.46 µM)
MIC [3]: 15.6 µg/mL (≈ 114 µM)
MIC (Mycolicibacterium aurum): 3.91 µg/mL (≈ 28.5 µM)
MIC (Mycobacterium kansasii): 12.5 µg/mL (≈ 91.1 µM)
MIC [4]: 0.25 µg/mL (≈ 1.82 µM)
MIC (Mycobacterium avium): 12.5 µg/mL (≈ 91.1 µM)

COc1ccnc(C(=O)Nc2cncc(Cl)n2)c1
IC50 [1]: > 0.5 mM
MIC [2]: > 100 µg/mL
MIC [3]: ≥ 500 µg/mL
MIC (Mycolicibacterium aurum): 250 µg/mL (≈ 945 µM)
MIC (Mycobacterium kansasii): > 100 µg/mL
MIC [4]: ≥ 500 µg/mL
MIC (Mycobacterium avium): > 100 µg/mL

Cc1cc(C(=O)Nc2cnccn2)cc(Cl)n1
IC50 [1]: > 0.25 mM
MIC [2]: > 100 µg/mL
MIC [3]: ≥ 500 µg/mL
MIC (Mycolicibacterium aurum): ≥ 500 µg/mL
MIC (Mycobacterium kansasii): > 100 µg/mL
MIC [4]: ≥ 500 µg/mL
MIC (Mycobacterium avium): > 100 µg/mL

O=C(Nc1cncc(Cl)n1)c1ccc(Cl)nc1
IC50 [1]: > 0.5 mM
MIC [2]: 100 µg/mL (≈ 372 µM)
MIC [3]: ≥ 500 µg/mL
MIC (Mycolicibacterium aurum): ≥ 500 µg/mL
MIC (Mycobacterium kansasii): > 100 µg/mL
MIC [4]: ≥ 500 µg/mL
MIC (Mycobacterium avium): > 100 µg/mL
